Assays:
[1] = biological target: Proto-oncogene tyrosine-protein kinase ROS (Homo sapiens) (UniProt P08922); assay: Inhibition of ROS1 at 1 uM
Outline: (§1)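 Single-concentration screen on the Ambit KINOMEscan platform, run against a panel of 250–400 kinases. Per-kinase inhibition was also summarized as S(90), the fraction of kinases inhibited by more than 90%.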

[2] = biological target: T1, Dual specificity mitogen-activated protein kinase kinase 6 (Homo sapiens) (UniProt P52564); assay: Inhibition of MEK6 at 1 uM
T1 sequence (whole entry): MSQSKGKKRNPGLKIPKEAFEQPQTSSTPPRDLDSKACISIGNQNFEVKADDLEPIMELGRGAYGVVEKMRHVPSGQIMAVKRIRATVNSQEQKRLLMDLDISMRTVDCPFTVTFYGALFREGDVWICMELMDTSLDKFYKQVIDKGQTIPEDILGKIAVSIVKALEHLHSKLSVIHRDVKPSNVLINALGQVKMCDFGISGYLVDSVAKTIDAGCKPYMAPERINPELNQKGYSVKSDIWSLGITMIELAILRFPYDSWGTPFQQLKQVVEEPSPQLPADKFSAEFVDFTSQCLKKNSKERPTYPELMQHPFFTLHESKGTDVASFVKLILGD
Outline: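 Kinase-panel screen using KINOMEscan technology, with 250–400 kinases per panel. Each compound was tested at a single concentration, and inhibition of each kinase was recorded. Selectivity was summarised as S(90), the fraction of kinases inhibited by more than 90%.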

[3] = biological target: Serine/threonine-protein kinase B-raf (Homo sapiens) (UniProt P15056); assay: Inhibition of BRAF at 1 uM
Sequence of Serine/threonine-protein kinase B-raf (Homo sapiens) (P15056 whole entry): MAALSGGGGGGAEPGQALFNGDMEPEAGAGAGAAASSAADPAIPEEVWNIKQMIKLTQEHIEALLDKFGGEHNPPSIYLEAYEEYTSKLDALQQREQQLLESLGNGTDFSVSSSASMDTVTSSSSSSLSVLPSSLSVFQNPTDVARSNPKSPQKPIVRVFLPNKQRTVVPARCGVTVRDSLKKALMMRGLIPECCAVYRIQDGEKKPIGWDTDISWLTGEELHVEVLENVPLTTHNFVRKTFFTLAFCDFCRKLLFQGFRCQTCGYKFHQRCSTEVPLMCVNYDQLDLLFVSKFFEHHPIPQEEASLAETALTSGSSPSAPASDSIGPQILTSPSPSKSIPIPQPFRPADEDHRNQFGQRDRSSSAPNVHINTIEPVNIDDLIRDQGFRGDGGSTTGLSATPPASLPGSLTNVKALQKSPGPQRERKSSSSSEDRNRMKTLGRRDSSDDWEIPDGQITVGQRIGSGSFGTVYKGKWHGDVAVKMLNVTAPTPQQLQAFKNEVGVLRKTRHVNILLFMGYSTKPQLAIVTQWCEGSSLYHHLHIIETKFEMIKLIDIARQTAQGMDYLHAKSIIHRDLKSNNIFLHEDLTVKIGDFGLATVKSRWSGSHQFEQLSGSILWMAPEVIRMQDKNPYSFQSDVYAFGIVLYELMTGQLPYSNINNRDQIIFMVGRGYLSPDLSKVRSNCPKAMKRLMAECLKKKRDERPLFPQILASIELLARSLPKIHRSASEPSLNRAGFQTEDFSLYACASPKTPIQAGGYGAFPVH
Outline: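 Ambit KINOMEscan screen at a single concentration across a 250–400 kinase panel, recorded as percent inhibition. Selectivity was expressed as S(90), the fraction of kinases inhibited >90%.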

[4] = biological target: Bone morphogenetic protein receptor type-1B (Homo sapiens) (UniProt O00238); assay: Inhibition of BMPR1B at 1 uM
Sequence of Bone morphogenetic protein receptor type-1B (Homo sapiens) (O00238 whole entry): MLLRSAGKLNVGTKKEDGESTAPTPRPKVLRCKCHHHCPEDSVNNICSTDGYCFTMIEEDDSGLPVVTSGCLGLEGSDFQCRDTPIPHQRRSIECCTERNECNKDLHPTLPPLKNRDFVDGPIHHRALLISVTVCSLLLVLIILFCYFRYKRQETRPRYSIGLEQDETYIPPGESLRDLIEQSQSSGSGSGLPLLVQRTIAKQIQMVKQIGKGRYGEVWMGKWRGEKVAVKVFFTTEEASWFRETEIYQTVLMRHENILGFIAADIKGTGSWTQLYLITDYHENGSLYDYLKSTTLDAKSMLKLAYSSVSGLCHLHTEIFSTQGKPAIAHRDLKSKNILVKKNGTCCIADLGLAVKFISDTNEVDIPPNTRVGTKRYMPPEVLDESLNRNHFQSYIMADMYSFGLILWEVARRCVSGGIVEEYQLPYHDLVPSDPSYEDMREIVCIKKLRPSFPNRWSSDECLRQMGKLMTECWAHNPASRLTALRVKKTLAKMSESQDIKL

[5] = biological target: Receptor tyrosine-protein kinase erbB-3 (Homo sapiens) (UniProt P21860); assay: Inhibition of ERBB3 at 1 uM
Sequence of Receptor tyrosine-protein kinase erbB-3 (Homo sapiens) (P21860 whole entry): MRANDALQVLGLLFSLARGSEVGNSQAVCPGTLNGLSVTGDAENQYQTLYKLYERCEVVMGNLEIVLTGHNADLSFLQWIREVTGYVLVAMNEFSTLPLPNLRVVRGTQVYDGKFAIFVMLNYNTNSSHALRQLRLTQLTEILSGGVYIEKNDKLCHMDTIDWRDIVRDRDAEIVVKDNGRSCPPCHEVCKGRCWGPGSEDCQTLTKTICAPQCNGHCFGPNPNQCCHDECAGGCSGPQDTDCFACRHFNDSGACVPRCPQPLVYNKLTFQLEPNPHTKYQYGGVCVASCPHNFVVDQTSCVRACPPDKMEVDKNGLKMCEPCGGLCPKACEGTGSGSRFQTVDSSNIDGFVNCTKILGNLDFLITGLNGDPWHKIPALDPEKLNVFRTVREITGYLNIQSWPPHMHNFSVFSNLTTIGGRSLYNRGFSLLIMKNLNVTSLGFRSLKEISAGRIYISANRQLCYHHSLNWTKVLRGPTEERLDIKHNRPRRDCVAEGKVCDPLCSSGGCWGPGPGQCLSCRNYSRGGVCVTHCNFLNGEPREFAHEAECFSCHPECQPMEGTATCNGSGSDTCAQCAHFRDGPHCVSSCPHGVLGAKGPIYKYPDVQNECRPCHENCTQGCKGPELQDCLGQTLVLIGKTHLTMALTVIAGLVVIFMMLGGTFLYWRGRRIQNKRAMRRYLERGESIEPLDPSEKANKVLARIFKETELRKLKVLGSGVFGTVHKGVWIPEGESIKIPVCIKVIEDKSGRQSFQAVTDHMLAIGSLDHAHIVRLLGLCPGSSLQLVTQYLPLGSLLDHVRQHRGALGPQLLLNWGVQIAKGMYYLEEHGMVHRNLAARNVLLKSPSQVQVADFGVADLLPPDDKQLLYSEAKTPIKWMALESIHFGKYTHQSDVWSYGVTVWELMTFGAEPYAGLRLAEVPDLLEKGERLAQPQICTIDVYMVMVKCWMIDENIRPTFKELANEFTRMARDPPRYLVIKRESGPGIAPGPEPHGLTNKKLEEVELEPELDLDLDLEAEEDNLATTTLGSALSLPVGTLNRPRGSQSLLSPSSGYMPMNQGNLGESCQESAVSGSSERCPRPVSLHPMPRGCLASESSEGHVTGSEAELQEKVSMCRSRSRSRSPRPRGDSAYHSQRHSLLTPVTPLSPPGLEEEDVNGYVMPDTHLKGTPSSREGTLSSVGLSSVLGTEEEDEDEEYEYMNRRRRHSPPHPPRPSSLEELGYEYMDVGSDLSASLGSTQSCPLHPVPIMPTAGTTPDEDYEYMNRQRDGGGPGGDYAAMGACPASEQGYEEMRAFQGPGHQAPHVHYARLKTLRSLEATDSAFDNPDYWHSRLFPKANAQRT

[6] = system: Hepatocyte growth factor receptor (Homo sapiens), P08581 [M1250T]; assay: Inhibition of MET M1250T mutant at 1 uM
Sequence of Hepatocyte growth factor receptor (Homo sapiens), P08581 [M1250T] (P08581 whole entry M1250T): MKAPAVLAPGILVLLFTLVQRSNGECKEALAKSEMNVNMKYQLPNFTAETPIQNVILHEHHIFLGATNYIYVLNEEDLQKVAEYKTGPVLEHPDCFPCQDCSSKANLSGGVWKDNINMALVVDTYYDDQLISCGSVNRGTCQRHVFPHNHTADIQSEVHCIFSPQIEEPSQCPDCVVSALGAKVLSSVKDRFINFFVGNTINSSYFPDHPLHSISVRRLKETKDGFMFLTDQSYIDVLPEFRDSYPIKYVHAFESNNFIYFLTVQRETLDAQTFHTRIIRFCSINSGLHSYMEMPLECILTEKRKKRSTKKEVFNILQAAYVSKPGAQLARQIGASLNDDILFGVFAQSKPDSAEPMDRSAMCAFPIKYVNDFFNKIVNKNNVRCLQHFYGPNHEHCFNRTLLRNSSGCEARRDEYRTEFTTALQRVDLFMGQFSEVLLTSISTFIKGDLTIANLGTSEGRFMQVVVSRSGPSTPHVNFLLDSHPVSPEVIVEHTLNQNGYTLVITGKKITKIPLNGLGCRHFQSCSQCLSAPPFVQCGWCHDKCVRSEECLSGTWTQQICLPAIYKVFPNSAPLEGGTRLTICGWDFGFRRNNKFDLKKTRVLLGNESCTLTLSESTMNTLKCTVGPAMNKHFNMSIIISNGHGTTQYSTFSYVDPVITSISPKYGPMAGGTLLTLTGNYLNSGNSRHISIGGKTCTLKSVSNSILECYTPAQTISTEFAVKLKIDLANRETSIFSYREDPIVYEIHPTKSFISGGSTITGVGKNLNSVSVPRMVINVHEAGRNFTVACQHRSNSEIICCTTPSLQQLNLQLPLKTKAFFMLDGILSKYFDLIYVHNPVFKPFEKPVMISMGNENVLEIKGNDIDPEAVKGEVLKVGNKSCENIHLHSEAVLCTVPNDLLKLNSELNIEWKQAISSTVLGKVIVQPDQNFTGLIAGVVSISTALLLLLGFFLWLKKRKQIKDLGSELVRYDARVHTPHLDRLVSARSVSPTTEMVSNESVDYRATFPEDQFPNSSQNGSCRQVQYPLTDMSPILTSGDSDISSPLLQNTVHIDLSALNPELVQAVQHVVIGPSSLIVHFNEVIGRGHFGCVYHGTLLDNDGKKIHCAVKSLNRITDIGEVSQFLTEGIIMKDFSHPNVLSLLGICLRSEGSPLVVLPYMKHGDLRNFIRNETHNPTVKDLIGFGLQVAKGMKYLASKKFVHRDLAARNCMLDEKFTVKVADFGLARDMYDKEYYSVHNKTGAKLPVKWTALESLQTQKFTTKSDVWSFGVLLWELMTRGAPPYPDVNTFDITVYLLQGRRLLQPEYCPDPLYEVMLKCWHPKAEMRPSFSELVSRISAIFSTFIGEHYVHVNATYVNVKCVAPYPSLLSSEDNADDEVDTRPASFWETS

[7] = biological target: T2, Cyclin-G-associated kinase (Homo sapiens) (UniProt O14976); assay: Inhibition of GAK at 1 uM; outline: as §1
T2 sequence (whole entry): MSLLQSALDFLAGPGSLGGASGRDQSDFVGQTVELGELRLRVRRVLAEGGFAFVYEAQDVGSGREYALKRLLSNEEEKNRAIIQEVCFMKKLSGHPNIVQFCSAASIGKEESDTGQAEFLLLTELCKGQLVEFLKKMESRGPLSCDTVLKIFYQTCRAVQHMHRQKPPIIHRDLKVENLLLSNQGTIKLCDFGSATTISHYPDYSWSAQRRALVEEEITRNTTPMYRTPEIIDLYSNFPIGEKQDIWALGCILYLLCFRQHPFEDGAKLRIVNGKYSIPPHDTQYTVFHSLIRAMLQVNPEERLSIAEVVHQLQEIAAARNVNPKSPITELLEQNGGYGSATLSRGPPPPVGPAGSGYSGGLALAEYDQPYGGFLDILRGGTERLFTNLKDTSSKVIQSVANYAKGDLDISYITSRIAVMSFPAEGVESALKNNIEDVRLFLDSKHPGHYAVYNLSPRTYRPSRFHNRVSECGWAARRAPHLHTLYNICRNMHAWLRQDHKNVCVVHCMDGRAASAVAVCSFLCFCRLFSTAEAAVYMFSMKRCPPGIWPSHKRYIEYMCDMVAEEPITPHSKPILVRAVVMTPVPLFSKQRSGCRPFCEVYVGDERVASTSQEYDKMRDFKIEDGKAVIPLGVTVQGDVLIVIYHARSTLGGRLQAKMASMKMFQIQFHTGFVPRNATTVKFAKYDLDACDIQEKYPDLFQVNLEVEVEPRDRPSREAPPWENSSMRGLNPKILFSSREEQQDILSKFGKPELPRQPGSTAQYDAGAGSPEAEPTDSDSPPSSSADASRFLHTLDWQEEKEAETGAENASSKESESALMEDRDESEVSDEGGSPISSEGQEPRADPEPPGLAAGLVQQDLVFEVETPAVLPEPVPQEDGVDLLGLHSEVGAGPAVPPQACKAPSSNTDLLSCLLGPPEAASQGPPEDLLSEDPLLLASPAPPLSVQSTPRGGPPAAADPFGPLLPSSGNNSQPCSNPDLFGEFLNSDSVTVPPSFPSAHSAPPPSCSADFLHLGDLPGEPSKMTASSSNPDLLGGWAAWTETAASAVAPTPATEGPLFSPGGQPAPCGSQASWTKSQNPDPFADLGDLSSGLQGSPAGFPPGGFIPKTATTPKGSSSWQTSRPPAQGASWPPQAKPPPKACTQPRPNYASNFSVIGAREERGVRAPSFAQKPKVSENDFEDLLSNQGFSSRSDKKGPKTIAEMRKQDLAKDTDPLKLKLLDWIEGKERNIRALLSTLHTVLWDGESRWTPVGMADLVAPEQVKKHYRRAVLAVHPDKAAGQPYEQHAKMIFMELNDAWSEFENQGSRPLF

[8] = biological target: T3, Serine/threonine-protein kinase tousled-like 1 (Homo sapiens) (UniProt Q9UKI8); assay: Inhibition of TLK1 at 1 uM
T3 sequence (whole entry): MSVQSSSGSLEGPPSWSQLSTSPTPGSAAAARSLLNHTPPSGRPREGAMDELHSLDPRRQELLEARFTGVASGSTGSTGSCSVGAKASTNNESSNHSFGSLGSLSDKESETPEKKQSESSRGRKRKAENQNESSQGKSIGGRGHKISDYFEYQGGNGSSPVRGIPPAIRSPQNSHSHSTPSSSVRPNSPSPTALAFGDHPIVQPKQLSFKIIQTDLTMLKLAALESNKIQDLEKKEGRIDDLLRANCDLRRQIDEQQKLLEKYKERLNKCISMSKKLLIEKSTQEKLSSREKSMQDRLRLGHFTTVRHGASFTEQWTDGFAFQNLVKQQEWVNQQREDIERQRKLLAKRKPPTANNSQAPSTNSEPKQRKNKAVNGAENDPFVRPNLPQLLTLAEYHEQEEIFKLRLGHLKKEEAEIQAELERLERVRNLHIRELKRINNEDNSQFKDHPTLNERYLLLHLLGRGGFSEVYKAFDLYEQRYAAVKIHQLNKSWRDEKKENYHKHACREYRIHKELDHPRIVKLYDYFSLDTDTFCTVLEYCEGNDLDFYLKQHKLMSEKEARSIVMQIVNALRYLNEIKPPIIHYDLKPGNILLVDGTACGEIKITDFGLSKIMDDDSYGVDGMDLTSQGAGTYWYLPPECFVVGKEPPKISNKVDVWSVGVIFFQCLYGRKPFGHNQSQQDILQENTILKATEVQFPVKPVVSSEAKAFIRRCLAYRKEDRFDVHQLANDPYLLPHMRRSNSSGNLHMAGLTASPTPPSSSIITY

[9] = biological target: Serine/threonine-protein kinase SIK2 (Homo sapiens) (UniProt Q9H0K1); assay: Inhibition of SIK2 at 1 uM
Sequence of Serine/threonine-protein kinase SIK2 (Homo sapiens) (Q9H0K1 whole entry, looked up): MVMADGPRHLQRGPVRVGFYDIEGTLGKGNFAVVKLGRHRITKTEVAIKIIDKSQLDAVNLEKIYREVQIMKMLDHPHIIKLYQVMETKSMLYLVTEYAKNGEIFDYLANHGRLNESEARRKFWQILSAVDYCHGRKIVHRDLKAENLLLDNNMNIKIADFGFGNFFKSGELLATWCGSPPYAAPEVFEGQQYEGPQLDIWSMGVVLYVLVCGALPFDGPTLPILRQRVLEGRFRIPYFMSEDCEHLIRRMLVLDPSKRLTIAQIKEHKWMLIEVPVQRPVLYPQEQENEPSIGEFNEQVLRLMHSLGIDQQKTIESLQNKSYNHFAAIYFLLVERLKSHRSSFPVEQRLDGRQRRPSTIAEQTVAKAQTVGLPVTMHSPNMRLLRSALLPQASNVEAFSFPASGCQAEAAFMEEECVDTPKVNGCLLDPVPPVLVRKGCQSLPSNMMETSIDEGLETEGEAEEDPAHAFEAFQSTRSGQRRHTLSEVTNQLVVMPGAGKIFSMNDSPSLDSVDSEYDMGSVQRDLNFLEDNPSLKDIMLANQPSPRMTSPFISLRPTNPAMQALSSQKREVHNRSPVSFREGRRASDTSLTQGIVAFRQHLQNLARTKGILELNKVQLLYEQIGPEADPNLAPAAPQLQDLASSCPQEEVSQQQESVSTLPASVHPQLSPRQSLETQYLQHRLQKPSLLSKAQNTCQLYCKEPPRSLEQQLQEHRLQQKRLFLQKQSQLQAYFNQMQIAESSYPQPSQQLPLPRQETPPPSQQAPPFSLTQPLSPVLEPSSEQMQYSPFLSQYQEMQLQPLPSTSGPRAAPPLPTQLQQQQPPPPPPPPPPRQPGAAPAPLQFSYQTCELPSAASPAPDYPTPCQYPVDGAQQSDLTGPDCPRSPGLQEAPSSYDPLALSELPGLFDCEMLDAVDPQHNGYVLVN

inhibition [1] [%] | inhibition [2] [%] | inhibition [3] [%] | inhibition [4] [%] | inhibition [5] [%] | inhibition [6] [%] | inhibition [7] [%] | inhibition [8] [%] | inhibition [9] [%] | Structure (SMILES)
72 | < 50 | < 50 | < 50 | < 50 | < 50 | < 50 | < 50 | < 50 | CN1CCN(c2ccc(-c3cnc4c(c3)N(Cc3cc(Cl)ccc3C(F)(F)F)CCN4)cn2)CC1
66.7 | 93 | < 50 | – | – | – | 66.5 | < 50 | – | O=C(O)c1ccc(-c2cnc3c(c2)N(Cc2cc(Cl)ccc2C(F)(F)F)CCN3)cc1
80.7 | < 50 | < 50 | – | – | – | < 50 | < 50 | < 50 | O=C(c1ccc(-c2cnc3c(c2)N(Cc2cc(Cl)ccc2C(F)(F)F)CCN3)cc1)N1CCC(N2CCCC2)CC1
78.2 | < 50 | < 50 | – | – | – | < 50 | < 50 | < 50 | COC1CCN(C(=O)c2ccc(-c3cnc4c(c3)N(Cc3cc(Cl)ccc3C(F)(F)F)CCN4)cc2)CC1
92 | < 50 | < 50 | < 50 | < 50 | 86 | < 50 | < 50 | 75 | FC(F)(F)c1ccc(Cl)cc1CN1CCNc2ncc(-c3ccnc(N4CCNCC4)c3)cc21
79 | < 50 | < 50 | < 50 | < 50 | < 50 | < 50 | < 50 | < 50 | CC(=O)N1CCN(c2cc(-c3cnc4c(c3)N(Cc3cc(Cl)ccc3C(F)(F)F)CCN4)ccn2)CC1
67.5 | < 50 | < 50 | < 50 | < 50 | < 50 | < 50 | < 50 | < 50 | CN1CCN(c2ccc(-c3cnc4c(c3)N(Cc3cc(F)ccc3F)CCN4)cn2)CC1
73 | < 50 | < 50 | < 50 | < 50 | 82 | < 50 | < 50 | < 50 | CN1CCN(c2ccc(-c3cnc4c(c3)N(Cc3c(F)ccc(F)c3Cl)CCN4)cn2)CC1
< 50 | < 50 | < 50 | – | – | – | < 50 | < 50 | – | O=C(c1ccc(-c2cnc3c(c2)N(Cc2cc(Cl)ccc2C(F)(F)F)CCN3)cc1)N1CCCCC1
< 50 | < 50 | < 50 | < 50 | < 50 | < 50 | < 50 | < 50 | < 50 | CN1CCN(c2ccc(-c3cnc4c(c3)N(Cc3cc(Cl)ccc3Cl)CCN4)cn2)CC1

From ChEMBL document CHEMBL1165965, “Synthesis and structure-activity relationships of 1,2,3,4-tetrahydropyrido[2,3-b]pyrazines as potent and selective inhibitors of the anaplastic lymphoma kinase” (Bioorg Med Chem, 2010)
